Columns and labels:
[1] = test system: human lung cancer A549 cells; test: MTT cytotoxicity screening on human lung cancer cells; format: cell-based; settings: for IC50: Homo sapiens, A549, 72 h, read-out: A549 IC50; for SI (selectivity index): ratio of IC50 values against Wi-38 and A549 cells
Summary of the method: (§1)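 A549 and Wi-38 cells, sourced from the National Cancer Institute (Cairo), grown in RPMI-1640 with L-glutamine, 10% FBS and 1% penicillin-streptomycin at 37 °C, 5% CO2. Seeded in triplicate at 5 × 10^4 cells, then exposed next day to test compound at 0.01, 0.1, 1, 10 and 100 µM. Viability measured by MTT relative to untreated control, and IC50 computed.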

[2] = test system: normal human lung fibroblasts (Wi-38); test: MTT cytotoxicity screening on normal human lung fibroblasts; format: cell-based; settings: WI-38, 72 h, read-out: Wi-38 EC50
Summary of the method: as §1

CDK2 = CDK2 (Homo sapiens, UniProt P24941); test: In vitro CDK2 inhibition, CDK2 luminescence kinase assay kit; format: biochemical

Structure (SMILES) | IC50 [1] | SI (selectivity index) [1] | EC50 [2] | % inhibition ± SD at [10 μM] of CDK2 (CDK2; 10 μM) | IC50 (CDK2; CDK2 IC50, serial dilutions 0.01–10 μM, mean ± SD of three replicates) | inhibition at 10 µM (CDK2; read-out: % inhibition ± SD at [10 μM] of CDK2, 10 μM)
O=C(c1nc2ccccc2[nH]1)[C@H]1[C@H](c2ccc(F)cc2)C2CC3CCCCC3N2[C@@]12c1ccccc1-c1nc3ccccc3nc12 (stereo partly drawn) [Compound 6c, (1H-Benzo[d]imidazol-2-yl)((1'R,2'S,11R)-1'-(4-fluorophenyl)-1',2',4a’,5',6',7',8',8a’,9',9a’-decahydrospiro[indeno[1,2-b]quinoxaline-11,3'-pyrrolo[1,2-a]indol]-2'-yl)methanone] | 139 ± 3 nM | 1.208 | 168 ± 19 nM | – | – | –
O=C(c1nc2ccccc2[nH]1)[C@H]1[C@H](c2ccco2)[C@H]2CCCN2[C@@]12c1ccccc1-c1nc3ccccc3nc12 [Compound 4a, (1H-Benzo[d]imidazol-2-yl)((1'S,2'S,7a’R,11R)-1'-(furan-2-yl)-1',2',5',6',7',7a’-hexahydrospiro[indeno[1,2-b]quinoxaline-11,3'-pyrrolizin]-2'-yl)methanone] | 82 ± 2 nM | 7.402 | 607 ± 50 nM | – | – | –
O=C(c1nc2ccccc2[nH]1)[C@H]1[C@H](c2ccc(Cl)cc2Cl)[C@H]2CCCN2[C@@]12c1ccccc1-c1nc3ccccc3nc12 [Compound 4b, (1H-Benzo[d]imidazol-2-yl)((1'R,2'S,7a’R,11R)-1'-(2,4-dichlorophenyl)-1',2',5',6',7',7a’-hexahydrospiro[indeno[1,2-b]quinoxaline-11,3'-pyrrolizin]-2'-yl)methanone] | 225 ± 5 nM | 3.942 | 887 ± 11 nM | – | – | –
O=C(c1nc2ccccc2[nH]1)[C@H]1[C@H](c2ccc(Br)cc2)[C@H]2CCCN2[C@@]12c1ccccc1-c1nc3ccccc3nc12 [Compound 4d, (1H-Benzo[d]imidazol-2-yl)((1'R,2'S,7a’R,11R)-1'-(4-bromophenyl)-1',2',5',6',7',7a’-hexahydrospiro[indeno[1,2-b]quinoxaline-11,3'-pyrrolizin]-2'-yl)methanone] | 135 ± 2 nM | 1.303 | 176 ± 2 nM | – | – | –
O=c1[nH]cc(F)c(=O)[nH]1 [Compound 5-Fu, 5-fluorouracil, reference compound] | 3780 ± 520 nM | 1.107 | 4190 ± 168 nM | – | – | –
O=C(c1nc2ccccc2[nH]1)[C@H]1[C@H](c2ccco2)C2CC3CCCCC3N2[C@@]12c1ccccc1-c1nc3ccccc3nc12 (stereo partly drawn) [Compound 6a, (1H-Benzo[d]imidazol-2-yl)((1'S,2'S,11R)-1'-(furan-2-yl)-1',2',4a’,5',6',7',8',8a’,9',9a’-decahydrospiro[indeno[1,2-b]quinoxaline-11,3'-pyrrolo[1,2-a]indol]-2'-yl)methanone] | 98 ± 6 nM | 1.142 | 112 ± 1 nM | – | – | –
O=C(c1nc2ccccc2[nH]1)[C@H]1[C@H](c2ccc(F)cc2)[C@H]2CCCN2[C@@]12c1ccccc1-c1nc3ccccc3nc12 [Compound 4c, (1H-Benzo[d]imidazol-2-yl)((1'R,2'S,7a’R,11R)-1'-(4-fluorophenyl)-1',2',5',6',7',7a’-hexahydrospiro[indeno[1,2-b]quinoxaline-11,3'-pyrrolizin]-2'-yl)methanone] | 206 ± 9 nM | 1.053 | 217 ± 7 nM | – | – | –
O=C(c1nc2ccccc2[nH]1)[C@H]1[C@H](c2cccc(F)c2)C2CC3CCCCC3N2[C@@]12c1ccccc1-c1nc3ccccc3nc12 (stereo partly drawn) [Compound 6e, (1H-Benzo[d]imidazol-2-yl)((1'R,2'S,11R)-1'-(3-fluorophenyl)-1',2',4a’,5',6',7',8',8a’,9',9a’-decahydrospiro[indeno[1,2-b]quinoxaline-11,3'-pyrrolo[1,2-a]indol]-2'-yl)methanone] | 137 ± 16 nM | 0.832 | 114 ± 3 nM | – | – | –
O=C(c1nc2ccccc2[nH]1)[C@H]1[C@H](c2ccccc2)[C@H]2CCCN2[C@@]12c1ccccc1-c1nc3ccccc3nc12 [Compound 4h, (1H-Benzo[d]imidazol-2-yl)((1'R,2'S,7a’R,11R)-1'-phenyl-1',2',5',6',7',7a’-hexahydrospiro[indeno[1,2-b]quinoxaline-11,3'-pyrrolizin]-2'-yl)methanone] | 177 ± 3 nM | 1.090 | 193 ± 10 nM | – | – | –
O=C(c1nc2ccccc2[nH]1)[C@H]1[C@H](c2ccc(Cl)cc2Cl)C2CC3CCCCC3N2[C@@]12c1ccccc1-c1nc3ccccc3nc12 (stereo partly drawn) [Compound 6b, (1H-Benzo[d]imidazol-2-yl)((1'R,2'S,11R)-1'-(2,4-dichlorophenyl)-1',2',4a’,5',6',7',8',8a’,9',9a’-decahydrospiro[indeno[1,2-b]quinoxaline-11,3'-pyrrolo[1,2-a]indol]-2'-yl)methanone] | 54 ± 8 nM | 6.648 | 359 ± 8 nM | 70.72 ± 2.8% | 177 nM | 70.7%
O=C(c1nc2ccccc2[nH]1)[C@H]1[C@H](c2cccs2)C2CC3CCCCC3N2[C@@]12c1ccccc1-c1nc3ccccc3nc12 (stereo partly drawn) [Compound 6g, (1H-Benzo[d]imidazol-2-yl)((1'S,2'S,11R)-1'-(thiophen-2-yl)-1',2',4a’,5',6',7',8',8a’,9',9a’-decahydrospiro[indeno[1,2-b]quinoxaline-11,3'-pyrrolo[1,2-a]indol]-2'-yl)methanone] | 84 ± 4 nM | 1.952 | 164 ± 60 nM | – | – | –
O=C(c1nc2ccccc2[nH]1)[C@H]1[C@H](c2ccccc2)C2CC3CCCCC3N2[C@@]12c1ccccc1-c1nc3ccccc3nc12 (stereo partly drawn) [Compound 6h, (1H-Benzo[d]imidazol-2-yl)((1'R,2'S,11R)-1'-phenyl-1',2',4a’,5',6',7',8',8a’,9',9a’-decahydrospiro[indeno[1,2-b]quinoxaline-11,3'-pyrrolo[1,2-a]indol]-2'-yl)methanone] | 202 ± 6 nM | 0.856 | 173 ± 1 nM | – | – | –
O=C(c1nc2ccccc2[nH]1)[C@H]1[C@H](c2cccc(F)c2)[C@H]2CCCN2[C@@]12c1ccccc1-c1nc3ccccc3nc12 [Compound 4e, (1H-Benzo[d]imidazol-2-yl)((1'R,2'S,7a’R,11R)-1'-(3-fluorophenyl)-1',2',5',6',7',7a’-hexahydrospiro[indeno[1,2-b]quinoxaline-11,3'-pyrrolizin]-2'-yl)methanone] | 321 ± 5 nM | 3.429 | 1100 ± 205 nM | – | – | –
O=C(c1nc2ccccc2[nH]1)[C@H]1[C@H](c2ccc(Br)cc2)C2CC3CCCCC3N2[C@@]12c1ccccc1-c1nc3ccccc3nc12 (stereo partly drawn) [Compound 6d, (1H-Benzo[d]imidazol-2-yl)((1'R,2'S,11R)-1'-(4-bromophenyl)-1',2',4a’,5',6',7',8',8a’,9',9a’-decahydrospiro[indeno[1,2-b]quinoxaline-11,3'-pyrrolo[1,2-a]indol]-2'-yl)methanone] | 87 ± 3 nM | 0.885 | 77 ± 1 nM | – | – | –
COc1ccc([C@@H]2C3CC4CCCCC4N3[C@@]3(c4ccccc4-c4nc5ccccc5nc43)[C@H]2C(=O)c2nc3ccccc3[nH]2)cc1 (stereo partly drawn) [Compound 6f, (1H-Benzo[d]imidazol-2-yl)((1'R,2'S,11R)-1'-(4-methoxyphenyl)-1',2',4a’,5',6',7',8',8a’,9',9a’-decahydrospiro[indeno[1,2-b]quinoxaline-11,3'-pyrrolo[1,2-a]indol]-2'-yl)methanone] | 107 ± 2 nM | 5.130 | 549 ± 10 nM | – | – | –
O=C(c1nc2ccccc2[nH]1)[C@H]1[C@H](c2cccs2)[C@H]2CCCN2[C@@]12c1ccccc1-c1nc3ccccc3nc12 [Compound 4g, (1H-Benzo[d]imidazol-2-yl)((1'S,2'S,7a’R,11R)-1'-(thiophen-2-yl)-1',2',5',6',7',7a’-hexahydrospiro[indeno[1,2-b]quinoxaline-11,3'-pyrrolizin]-2'-yl)methanone] | 182 ± 4 nM | 1.384 | 252 ± 1 nM | – | – | –
